Rows were chosen to be rich in hits. Some 1.8% of all compounds tested hit in one or more screens of this group.
beta cell repl: inducers of beta-cell replication in MIN6 cells; hit rate 0.29% among 330,000; proliferation, % at 10 µM; MIN6 cells proliferation, ATPlite luminescence, 48 h; cells starved in 0.2% serum; 100% = growth in 10% serum;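 active means compounds whose signal lies at least 3.5 SD above the mean of all wells on their plate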;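 further: 0% = DMSO-treated cells in low-serum medium and 100% = 10% serum control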
hiPSC survival: enhancers of human iPSC single-cell survival; hit rate 0.044% among 360,000; survival enhancement, % at 20 µM; hiPSC single-cell survival, ATPlite luminescence; 100% = ROCK inhibitor wells, 0% = DMSO; in the data active means survival enhancement above about 18%;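 further: cells exposed to compounds for 16 hours before the ATP read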
PPC-1+TRAIL kill: compounds killing PPC-1 cancer cells with TRAIL present (potentiator screen, no TRAIL-free arm). AID 1443. PPC-1 cells + TRAIL, ATPLite viability luminescence. cell killing (% activity), % at 4 µM or 5 µM. hit rate 0.41% among 220,000;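 active means cell killing above 50% in the first pass at 4 µM, then a duplicate retest at 5 µM averaging 50% or more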;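 further: plate controls were cells with TRAIL plus DMSO for no effect and medium-only wells lacking cells for full effect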
C8 TRAIL sens: sensitizes caspase-8 expressing cells to TRAIL; NB7+C8 cells + TRAIL, ATPlite viability luminescence; hit rate 1% among 360,000; inhibition (viability loss, TRAIL sensitization), % at 10 µM;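 active means compounds causing at least 50% loss of cell viability in the single-dose screen, relative to plate controls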
FLuc stim CS: affects firefly luciferase, flagging false hits in luciferase stimulation screens; P08659; ATPlite luciferase biochemical, luminescence, 10 min; 0 = ATP-free wells, 1 = DMSO control; activation factor at 10 µM; 200,000 tested, under 10 active;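 active means luciferase activation factor, scaled between plate controls, of at least 2 with compound at 10 µM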
Target sequence (P08659 whole entry, looked up): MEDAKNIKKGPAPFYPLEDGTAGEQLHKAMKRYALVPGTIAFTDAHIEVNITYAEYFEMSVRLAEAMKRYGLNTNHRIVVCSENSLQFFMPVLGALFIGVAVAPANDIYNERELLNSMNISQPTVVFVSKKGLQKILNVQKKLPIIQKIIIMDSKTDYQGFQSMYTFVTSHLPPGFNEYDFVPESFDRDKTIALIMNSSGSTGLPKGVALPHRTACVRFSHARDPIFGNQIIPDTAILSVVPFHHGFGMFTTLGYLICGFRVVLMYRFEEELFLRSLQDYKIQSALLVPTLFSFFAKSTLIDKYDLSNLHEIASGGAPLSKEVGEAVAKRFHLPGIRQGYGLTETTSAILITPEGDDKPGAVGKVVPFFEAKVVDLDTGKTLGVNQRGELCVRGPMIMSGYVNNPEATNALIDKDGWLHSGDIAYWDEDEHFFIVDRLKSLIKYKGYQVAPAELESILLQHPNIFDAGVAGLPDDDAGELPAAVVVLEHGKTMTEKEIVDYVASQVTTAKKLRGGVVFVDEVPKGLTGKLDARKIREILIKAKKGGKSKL
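System: cell-free luciferase reagent; medium: PBS as buffer for the ATP substrate; doses: test compounds dosed from 2 mM stocks in 100% DMSO; incubation: 10 min, room temperature; measured by: luminescence from luciferase reaction; read-out: luciferase activation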
FLuc inhib CS: Photinus pyralis luciferase inhibition counter-screen. P08659. ATPLite firefly luciferase biochemical luminescence, 10 min. inhibition, % at 10 µM. hit rate 1.5% among 200,000;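 active means inhibition above about 50% when tested at 10 µM, limit read from the data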
Numbers without * were called inactive; . = not tested or not shown.

SMILES	beta cell repl	hiPSC survival	PPC-1+TRAIL kill	C8 TRAIL sens	FLuc stim CS	FLuc inhib CS
CCCCCCN(C(=O)CCl)c1ccccc1	-6	-1	22	96*	.	.
O=C(COC(=O)Cc1ccc(S(=O)(=O)N2CCOCC2)s1)Nc1ccc(F)cc1F	-2	0	.	6	.	.
C/C(=N\NC(=O)c1cccs1)c1ccncc1	0	0	.	0	.	.
CCCN1C=CC(=C/C=C(\C#N)C(=O)OCC)C=C1	-3	.	31	.	0.4	58*
CCOc1ccccc1N(CC(=O)Nc1ccc(OC)c(OC)c1)S(=O)(=O)c1ccccc1	1	0	.	-3	.	.
COc1cc(/C=N/O)ccc1OCc1ccc(C(=O)O)cc1	0	-3	45	71*	0.1	88*
Cc1ccc(C(=O)/C=C/c2ccc(F)cc2)o1	-6	-3	5	4	0.2	85*
O=C(N/N=C/c1ccc2c(c1)OCO2)c1cccc2ccccc12	2	1	.	27	.	.
O=C(COc1ccccc1[N+](=O)[O-])Nc1ccc2c(c1)CCC2	-5	0	.	-9	.	.
COc1ccc(Br)cc1CN(C)C(=O)c1ccccc1SCC(=O)N1CCCC1	.	0	.	-1	.	.
CC(=O)c1sc(NC(=O)c2cc(=O)c3ccccc3o2)nc1C	-4	0	38	54*	0.2	83*
CCn1c(SCC(=O)NC2CC2)nnc1-c1ccc(OC)cc1	1	2	.	-26	.	.
Cc1ccc(C(=O)O/N=C(\N)c2ccccn2)c(Cl)c1	-4	-1	.	91*	.	.
COc1cccc(C(=O)Nc2ccc(-c3nnc(-c4ccco4)o3)cc2)c1	-2	-1	19	9	1	-4
O=S1(=O)c2cccc3cccc(c23)N1Cc1nnc(-c2ccccc2Br)o1	-4	-1	5	24	1	-3
Cc1cccnc1NC(=O)Cn1nc(-c2ccccc2)oc1=S	-3	0	64*	25	1	-4
O=c1c2c(nc3n1CCCCC3)sc1c(O)c(Br)ccc12	-4	-2	43	35	0.2	81*
CCN1/C(=C/c2ccc3cccc(C)c3[n+]2CC)Sc2ccccc21	-6	-4	25	61*	1	-4
COc1ccccc1N1CCN(c2ccc(-c3ccccc3)nn2)CC1	-4	-3	37	87*	0.1	90*
O=C(COc1ccccc1Cl)Nc1ccc(Cl)cn1	-4	-2	38	50*	0.3	69*
O=C(Nc1ccn(Cc2ccccc2)n1)c1ccc2c(c1)OCO2	-3	-3	40	29	0.4	58*
Cc1ccc(S(=O)(=O)N[C@H](C(=O)OCC(=O)NC(=O)NCc2ccco2)C(C)C)cc1	1	24*	.	3	.	.
COc1cc(SC#N)ccc1N=Cc1c(C)[nH]n(-c2ccc(Cl)cc2)c1=O	-1	-1	25	68*	1	1
CC(=O)CSc1nc2cc3c(cc2cc1C#N)OCCO3	-4	-1	48	67*	0.7	30
NC(=O)c1cc(Cl)ccc1OCC(=O)Nc1ccc2c(c1)OCO2	-5	-5	.	69*	.	.
SMILES	beta cell repl	hiPSC survival	PPC-1+TRAIL kill	C8 TRAIL sens	FLuc stim CS	FLuc inhib CS
Cc1ccc(S(=O)(=O)Cn2nnnc2C(CC(C)C)N2CCN(c3ccccc3)CC2)cc1 (centres undefined)	-2	1	18	18	1.1	-8
Cc1cccc(CNc2ncnc3ccc(-c4ccoc4)cc23)c1	-7	4	.	27	.	.
Cc1cccc(N(C(=O)C(F)(F)F)C(C(=O)NC2CCCCC2)c2cccs2)c1 (centres undefined)	-2	-1	22	-3	1	-5
CCN(C(=O)COC(=O)c1ccccc1Oc1ccccc1)c1c(N)n(Cc2ccccc2)c(=O)[nH]c1=O	.	4	.	-8	.	.
CCN1CCN(C(=O)CCNC(=O)Cn2cnc3ccccc3c2=O)CC1	-2	-1	.	1	.	.
Cc1ccc(C)c(N2CCN(C(=O)CCS(=O)(=O)c3ccc4c(c3)oc(=O)n4C)CC2)c1	-1	1	.	-1	.	.
CCOC(=O)Cc1csc(NC(=O)/C=C\c2ccccc2)n1	-5	-3	20	24	0.4	59*
Fc1ccc(-n2nnc(-c3cnc4ccccc4c3)n2)cc1	-4	-4	43	61*	0.3	74*
COC(=O)c1sc(NC(=S)NC(=O)c2ccccc2C)nc1C	-2	-3	2	51*	0.5	45
CCN(Cc1nc2cc(OC)c(OC)cc2c(=O)[nH]1)C(=O)c1ccc(S(=O)(=O)N(C)C)cc1	2	8	13	1	1	1
Cc1ccc(N(NC(=O)C(O)(c2ccccc2)c2ccccc2)C(=O)CCl)cc1	-3	-1	30	54*	0.9	5
COc1ccc(CCNC(=S)c2ccccc2)cc1OC	0	0	.	18	.	.
Cc1ccc(Nc2nc(-c3cccs3)cs2)nc1	-5	-5	30	65*	0.2	85*
CCS(=O)(=O)c1nc(S(=O)(=O)c2ccc(C)cc2)c(NCCCN(C)C)s1	-2	0	13	0	1	0
CCCc1cc(=O)[nH]c(SCC(=O)N(CCC#N)c2ccc3c(c2)OCCO3)n1	-3	1	.	4	.	.
CC(=O)NCCSc1ccc(S(=O)(=O)N2CCCC2)cn1	0	1	.	-4	.	.
O=C1C(=O)c2ccccc2C(O)=C1CCCCl	-6	-1	11	68*	.	.
COC(=O)c1ccc(CNC(=O)C23CC4CC(CC(C4)C2)C3)cc1	7	0	.	-5	.	.
O=C(N/N=C/c1c[nH]c2ccccc12)c1ccc2c(c1)OCCO2	-4	-1	44	76*	.	.
COc1ccc(-c2cnnc(N/N=C/c3ccc(O)c(O)c3)n2)cc1	0	-3	44	11	0.1	85*
Cc1ccc(C(=O)CSc2nc(N)cc(=O)[nH]2)cc1	-4	0	6	4	1	-2
CC1=NNC(=O)/C1=C\c1cn(-c2ccccc2)nc1-c1cccs1	-6	0	35	39	1.1	-9
Cc1ccnc(NC(=O)CCC(=O)c2cccs2)c1	-7	-1	.	79*	.	.
Cc1c(C(=O)Nc2cccnc2)oc2ccc(Br)cc12	-1	0	.	50*	.	.
N/C(=N\OC(=O)CCCc1ccccc1)c1ccccc1	1	0	.	-8	.	.
SMILES	beta cell repl	hiPSC survival	PPC-1+TRAIL kill	C8 TRAIL sens	FLuc stim CS	FLuc inhib CS
CS(=O)(=O)Nc1ccc(C(=O)N2CC(=O)Nc3ccccc32)cc1	1	0	.	4	.	.
O=C(NCC1CC1)[C@]1(C(F)(F)F)C[C@H](CCC2CCCCC2)CCCO1	2	1	.	6	.	.
COc1cccc(-c2cn3nc4c(nc3n2)CCCC4)c1	-4	-3	3	53*	0.3	68*
CCOC(=O)C(Cc1c[nH]c2cc([N+](=O)[O-])ccc12)(NC(C)=O)C(=O)OCC	.	5	.	0	.	.
Cc1ccc(CNC(=O)c2ccc(N3CCC4(CC3)CC(c3ccccc3)=NO4)c(NC(=O)c3c(Cl)cccc3Cl)c2)cc1	-1	0	.	-8	.	.
O=C(Nc1ccc(Cl)c(S(=O)(=O)N2CCOCC2)c1)c1cn2ccccc2n1	-1	1	4	15	1.1	-5
Cc1ccc(C=Nc2ccccc2C(N)=O)o1	-1	3	35	-5	0.5	54*

Compound activity (PubChem BioAssay)
